High-throughput results (PubChem)
Sampled rows, rich in hits. Any-hit rate of the full collection: about 4.6%.
CHO parental Ca – counter-screen: ATP calcium response change in parental CHO cells; 330,000 tested, 0.63% active; inhibition, % at 5.6 µM; parental CHO-K1, ATP-induced calcium, Fluo-8 fluorescence;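 active = inhibition above that plate's mean sample inhibition plus 3 SD, cut at about 26% in these data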
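Test system: untransfected parental CHO cell line; also added: ATP stimulus; dosing: 5.6 µM, single dose; signal: calcium-sensitive Fluo-8 fluorescence; measure: percent inhibition of ATP-evoked calcium rise, normalized to controls; benchmarks: low control ATP plus DMSO, high control DMSO only; replication: one well per compound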
OX1R antag-1 – antagonists of human orexin 1 receptor. 330,000 tested, 0.43% active. inhibition, % at 5 µM. CHO/OX1R cells, Fluo-8 calcium fluorescence, orexin A. AID 434989. O43613;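 active = inhibition above its plate's threshold, mean inhibition of all tested compounds on the plate plus 3 SD, cut at about 37% in these data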
TAAR1 antagonist – antagonists of human TAAR1. Q96RJ0. CHO RD-HGA16 TAAR1, Fluo-8 calcium fluorescence, antagonist. inhibition, % at 3 µM. 360,000 tested, 1.5% active;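 active = inhibition above a per-plate cutoff, the mean inhibition of test compounds on that plate plus 3 SD, cut at about 49% in these data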
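Material: CHO RD-HGA16 cells bearing hTAAR1; compound dosing: one-point dosing, 3 µM nominal final; schedule: dye loading 75 min at 37 °C, then 30 min room temperature; measured by: calcium fluorescence with Fluo-8; control set: vehicle and agonist controls; replication: n of 1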
GPR7 antagonist – blocks human GPR7 receptor signaling; GPR7-expressing cells, fluorescence antagonist assay; inhibition, % at 4.4 µM; 290,000 tested, 1.1% active; AID 1861; in the data active = inhibition above about 16%, passing the limit was not always enough;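 also: cells stimulated with the agonist NPW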
Target sequence (P48145 whole entry, looked up): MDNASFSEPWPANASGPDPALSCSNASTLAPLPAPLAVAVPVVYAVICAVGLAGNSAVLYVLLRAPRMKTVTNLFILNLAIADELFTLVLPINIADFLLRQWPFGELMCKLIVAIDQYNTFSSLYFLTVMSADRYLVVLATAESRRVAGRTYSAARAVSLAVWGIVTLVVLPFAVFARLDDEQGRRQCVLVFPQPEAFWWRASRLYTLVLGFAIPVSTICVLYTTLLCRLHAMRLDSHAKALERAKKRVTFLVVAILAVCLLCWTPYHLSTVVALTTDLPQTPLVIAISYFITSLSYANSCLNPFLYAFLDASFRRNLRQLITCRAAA
OX1R antag-2 – OX1R (human) antagonism; O43613; inhibition, % at 6.6 µM; OX1R-expressing cells, FRET antagonist read-out; 330,000 tested, 1.8% active; in the data active = inhibition mostly above about 38%, no sharp cut-off; inactive = mostly below about 40%
TAAR1 ag – human TAAR1 agonism; AID 624467; activation, % at 3 µM; Q96RJ0; 360,000 tested, 0.99% active; CHO RD-HGA16 TAAR1, Fluo-8 calcium fluorescence; vehicle wells 0%, saturating PEA agonist 100%;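 active = activation above the mean activation of all test compounds in the run plus 3 SD, cut at about 38% in these data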
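Test system: RD-HGA16 (CHO) cells co-expressing Gα16 and hTAAR1 / Benchmarks: DMSO vehicle as 0%, PEA at EC100 as 100% / Repeats: no replicates (n 1) / Measure: % activation from peak over basal fluorescence ratio, DMSO-to-PEA scaled / Timing: 17-24 h plating, Fluo-8 75 min 37 °C, 30 min RT / Technique: kinetic Fluo-8 calcium fluorescence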
Hits are given with their value; i = inactive; nt = not tested or not shown.

SMILES | CHO parental Ca | OX1R antag-1 | TAAR1 antagonist | GPR7 antagonist | OX1R antag-2 | TAAR1 ag
COc1ccc(CC(=O)Nc2cc(C)ccc2O)cc1OC | i | i | i | i | i | i
Brc1ccc(CN2CCN(Cc3c[nH]c4ccccc34)CC2)cc1 | i | i | i | i | i | 38
COc1ccc(S(=O)(=O)N2CCC(C(=O)Oc3cccc(C)c3)CC2)cc1OC | i | i | i | i | i | i
Cc1sc(NC(=O)c2ccc(Br)s2)c(C(N)=O)c1C | i | i | i | i | i | i
CC(C)(C)c1ccc(-n2ncc3c2CCCC3NC(=O)C2(C(N)=O)CC2)cc1 (centres undefined) | 42.9 | i | i | i | i | i
COC(=O)c1ccc(Cn2c(C)c(C(=O)NCc3ccc([N+](=O)[O-])cc3)sc2=O)o1 | nt | nt | i | nt | nt | i
CC(C)Oc1cccc(-c2cc(C(=O)N3CCN(c4ncccn4)CC3)c3ccccc3n2)c1 | i | i | 51.5 | i | i | i
COc1ccc(N2CCN(c3oc(Cc4ccccc4)nc3C#N)CC2)cc1 | i | i | i | i | i | i
CS(=O)(=O)c1ccccc1C(=O)Nc1ccc(-c2nc3ccccc3[nH]2)cc1 | i | i | i | i | i | i
Cn1c(=O)c2c(ncn2CCOc2cccc(Br)c2)n(C)c1=O | i | i | i | i | i | i
COC(=O)[C@@]1(Cc2ccc(F)cc2)[C@H]2c3cc(C(=O)N4CCCC4)n(CCF)c3C[C@H]2CN1C(=O)c1ccccc1 | nt | nt | i | nt | nt | i
COc1cccc(OC)c1OCCCOc1ccc([N+](=O)[O-])cc1Cl | i | i | i | 17 | i | i
CCCC(=O)n1nc(-c2cccnc2)nc1NCc1ccccc1 | nt | nt | i | i | nt | i
COc1ccc(NC(=O)CS(=O)(=O)Cc2ccccc2)c([N+](=O)[O-])c1 | i | i | i | i | 50.5 | i
CCOC(=O)Cn1nc(-c2ccccc2)c2cnc3ccc(C)cc3c21 | i | i | 49.3 | i | i | i
Cc1cc(NC(=O)CN2C(=O)[C@@H]3[C@H](C2=O)[C@@H]2C[C@H]3C(Br)C2Br)no1 (some centres undefined) | i | i | i | i | i | i
Cc1ccc(S(=O)(=O)NCC2CCC(C(=O)NCCCN3CCC(C)CC3)CC2)cc1 (centres undefined) | nt | nt | i | nt | nt | i
COCc1c(C(=O)NCCOc2ccc(Cl)cc2)oc2ccccc12 | i | i | i | nt | 34.4 | i
Nc1cccc2c1C(=O)N(CCOc1ccccc1F)C2=O | i | i | i | i | i | i
CCCCc1c(-c2ccccc2OC)ncn1Cc1cccc(C)c1 | nt | nt | i | nt | nt | i
Cc1cc(NC(=O)Cc2ccccc2)c2ccccc2n1 | 33 | i | i | i | i | i
O=C(Cc1ccc(F)cc1)OCC(=O)N1CCN(S(=O)(=O)c2ccc(Cl)cc2)CC1 | i | i | i | nt | i | i
Cc1cc2c(c(=O)o1)[C@@]1(C(=O)N(C)c3ccccc31)C1=C(CCCC1=O)O2 | nt | nt | i | nt | nt | i
CC(C)(C)OC(=O)N[C@@H](Cc1ccccc1)C(=O)N[C@@H](CO)[C@H](O)[C@@H]1C[C@@H]1C(=O)NC1CC1 | i | i | i | i | i | i
CCc1ccc([C@H]2C[C@H]3[C@H]4C(=O)N(c5ccccc5)C(=O)[C@H]4CC(=O)[C@@H]3CN2S(=O)(=O)c2ccc(C)cc2)cc1 | nt | nt | i | nt | nt | i
SMILES | CHO parental Ca | OX1R antag-1 | TAAR1 antagonist | GPR7 antagonist | OX1R antag-2 | TAAR1 ag
O=C(COc1cc2oc(=O)cc(-c3ccccc3)c2cc1Cl)NCCN1CCOCC1 | i | i | i | i | 49.0 | i
COc1ccc(Br)cc1C(=O)Nc1cccc(NC(=O)c2ccco2)c1 | i | i | i | i | 44 | i
Cc1ccc(NS(=O)(=O)c2ccc(OCC(=O)NCc3ccco3)cc2)cc1 | i | i | i | i | i | 40
COc1ccc(C(=O)NNC(=S)NC(=O)c2ccc(F)cc2)cc1Br | i | 47.8 | i | nt | i | 51.3
CC(C)C(=O)N1CCC1(C)C(=O)Nc1nc2ccccc2[nH]1 (centres undefined) | nt | nt | i | nt | nt | i
O=C1Nc2ccccc2/C1=C/C(=O)c1cccs1 | i | i | i | 26 | i | i
O=C(CN1C(=O)c2ccc([N+](=O)[O-])cc2C1=O)Nc1nccs1 | i | i | i | i | i | i
CCOC(=O)N1CCN(C(=O)C[C@@H]2C[C@@]3(C(=O)OCC)CCCC=C3N(Cc3ccc4c(c3)OCO4)C2=O)CC1 | nt | nt | i | nt | nt | i
Cc1ccc(-c2nnc(Nc3ccccc3)c3ccccc23)cc1S(=O)(=O)NCC1CCCO1 (centres undefined) | 28.5 | 66.2 | 57.5 | i | i | i
CCN(CC)C(=O)COCc1cc(-c2ccc3c(c2)OCO3)on1 | i | i | i | i | i | i
OCCCNc1cc(-c2ccnc(Nc3cccc(Cl)c3)n2)ccn1 | i | i | 80 | nt | i | i
